The source of these data is PMC4201343 (ACS Chemical Biology, 2014).

Entries after “also recorded” stand apart in the source; their conditions may differ. Read-outs that look alike come from different tables or passages of the source.

Series [1] deals with T1, HCV NS3h (Hepatitis C virus genotype 1b, UniProt Q9WMX2).
T1 sequence (Q9WMX2 1190-1657 limits assumed): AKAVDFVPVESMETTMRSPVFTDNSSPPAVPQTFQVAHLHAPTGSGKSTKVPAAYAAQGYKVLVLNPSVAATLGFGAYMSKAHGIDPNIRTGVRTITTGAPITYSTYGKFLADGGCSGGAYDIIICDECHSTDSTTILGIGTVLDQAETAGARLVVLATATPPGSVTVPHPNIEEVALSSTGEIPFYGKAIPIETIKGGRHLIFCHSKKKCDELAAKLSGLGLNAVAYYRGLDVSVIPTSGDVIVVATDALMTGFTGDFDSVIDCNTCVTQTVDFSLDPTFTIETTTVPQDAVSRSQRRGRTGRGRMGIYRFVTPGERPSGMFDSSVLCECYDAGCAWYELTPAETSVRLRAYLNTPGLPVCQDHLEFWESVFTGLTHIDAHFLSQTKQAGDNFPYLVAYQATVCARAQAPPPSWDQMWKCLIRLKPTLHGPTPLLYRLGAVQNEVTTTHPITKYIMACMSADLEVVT
The series can be described thus: FP-based binding assay, NS3h displacement from Cy5-dT15 DNA. Also on record: species or system hepatitis C virus genotype 1b (con1). The conditions noted are these: for NS3h (% I): percent inhibition of NS3h binding to Cy5-dT15: 100 μM of each compound, 100 µM. The method, boiled down: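 Fluorescence polarization with Cy5-dT15 and NS3h: excitation 635 nm; parallel and perpendicular emission read at 667 nm; G-factor taken from probe-only wells. % inhibition normalized to DMSO-only (negative) and 200 nM dT20 or 100 μM primuline (positive) controls. Single-point tests at 100 μM. IC50 is the concentration displacing 50% of NS3h from DNA. Reversibility: 10 μM NS3h preincubated 1 h with test compound, then diluted 100–100 000-fold into Cy5-dT15 and compared with untreated controls.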

The target in series [2] is T1, HCV NS3h. The series can be described thus: FP-based binding assay, NS3h displacement from Cy5-rU15 RNA. Also on record: species or system hepatitis C virus genotype 1b (con1). The conditions noted are these: IC50 RNA (Cy5-rU15–NS3h complex, RNA:NS3h binding), Figures 1C and 7B titration. The method, boiled down:
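Con1 NS3h bound to 5′-Cy5-labelled rU15 RNA was titrated with test compound. Polarisation was read with excitation 635 nm and emission 667 nm, G-factor from probe-only wells. Values were normalised to DMSO and positive controls and fit to a concentration–response equation (n = 3). IC50 is the concentration reducing complex polarisation by 50%.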

The target of series [3] is E. coli SSB (Escherichia coli, UniProt P0AGE0). The series can be described thus: FP-based binding assay with SSB in place of NS3h. The method, boiled down: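 Fluorescence polarisation assay with E. coli SSB in place of NS3h, using Cy5-dT15 (or Cy5-rU15 for titrations). Screen compounds were pin-transferred to 100 μM final, 1% DMSO. Excitation 635 nm, emission 667 nm; G-factor from probe-only wells. Percent inhibition was normalised to DMSO and to unlabeled dT20 or 100 μM primuline controls.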
Chain of E. coli SSB (P0AGE0 2-178 limits assumed): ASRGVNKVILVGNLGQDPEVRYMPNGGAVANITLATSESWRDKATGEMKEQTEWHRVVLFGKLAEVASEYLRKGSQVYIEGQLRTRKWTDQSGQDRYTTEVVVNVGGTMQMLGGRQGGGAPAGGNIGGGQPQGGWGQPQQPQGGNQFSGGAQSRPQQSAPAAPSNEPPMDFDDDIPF

Series [4] addresses T2, NS3h helicase (Hepatitis C virus genotype 1b, UniProt Q9WMX2).
T2 sequence (Q9WMX2 1190-1657 limits assumed): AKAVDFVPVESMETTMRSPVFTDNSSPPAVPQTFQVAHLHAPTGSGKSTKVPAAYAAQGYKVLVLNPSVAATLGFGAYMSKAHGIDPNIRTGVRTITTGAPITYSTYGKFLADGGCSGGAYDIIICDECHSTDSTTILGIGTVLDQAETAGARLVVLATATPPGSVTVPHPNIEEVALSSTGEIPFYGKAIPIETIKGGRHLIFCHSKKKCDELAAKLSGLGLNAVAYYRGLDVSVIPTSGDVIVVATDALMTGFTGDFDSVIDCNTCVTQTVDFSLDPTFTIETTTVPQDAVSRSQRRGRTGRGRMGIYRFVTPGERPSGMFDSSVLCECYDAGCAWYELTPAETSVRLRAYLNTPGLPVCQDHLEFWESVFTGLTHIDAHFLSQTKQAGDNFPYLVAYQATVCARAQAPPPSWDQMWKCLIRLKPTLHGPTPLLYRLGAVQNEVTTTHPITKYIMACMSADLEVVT
Put plainly: Molecular beacon-based helicase. It counts as biochemical, hepatitis C virus genotype 1b (con1). Conditions: IC50 Helicase (DNA unwinding), Figure 7B, no DTT.

The target of series [5] is T3, NS3 ATPase (Hepatitis C virus genotype 1b, UniProt Q9WMX2).
T3 sequence (Q9WMX2 1190-1657 limits assumed): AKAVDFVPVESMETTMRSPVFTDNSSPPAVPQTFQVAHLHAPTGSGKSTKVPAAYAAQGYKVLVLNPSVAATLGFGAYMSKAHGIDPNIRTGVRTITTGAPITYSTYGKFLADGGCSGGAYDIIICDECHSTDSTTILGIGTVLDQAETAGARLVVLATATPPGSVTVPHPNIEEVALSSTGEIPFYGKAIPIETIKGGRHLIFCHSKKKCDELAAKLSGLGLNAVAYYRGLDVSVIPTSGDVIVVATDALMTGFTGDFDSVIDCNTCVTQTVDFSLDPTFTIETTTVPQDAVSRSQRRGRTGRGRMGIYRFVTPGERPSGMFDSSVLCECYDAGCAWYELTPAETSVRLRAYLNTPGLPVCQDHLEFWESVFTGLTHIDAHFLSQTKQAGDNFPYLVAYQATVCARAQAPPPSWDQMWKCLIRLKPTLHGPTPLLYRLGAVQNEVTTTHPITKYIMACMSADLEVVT
Put plainly: ATPase assay. It is filed as biochemical, hepatitis C virus genotype 1b (con1). Conditions: Figure 7B.

Series [6] addresses NS3 protease (scNS3-NS4A) (Hepatitis C virus, UniProt Q9WMX2). Put plainly: Protease assay. It is filed as biochemical. The conditions noted are these: even at the highest concentrations tested. The method, boiled down:
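Full-length single-chain NS3-4A at 10 nM, in kit HCV protease buffer without DTT with 5% DMSO, cleaving a 5-carboxyfluorescein-labelled peptide substrate; fluorescence read at 520 nm. Test compound was run as a 7-point two-fold dilution series from 100 μM, in duplicate.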

The target in series [7] is T4, NS3h (Hepatitis C virus genotype 1b, UniProt Q9WMX2).
T4 sequence (Q9WMX2 1190-1657 limits assumed): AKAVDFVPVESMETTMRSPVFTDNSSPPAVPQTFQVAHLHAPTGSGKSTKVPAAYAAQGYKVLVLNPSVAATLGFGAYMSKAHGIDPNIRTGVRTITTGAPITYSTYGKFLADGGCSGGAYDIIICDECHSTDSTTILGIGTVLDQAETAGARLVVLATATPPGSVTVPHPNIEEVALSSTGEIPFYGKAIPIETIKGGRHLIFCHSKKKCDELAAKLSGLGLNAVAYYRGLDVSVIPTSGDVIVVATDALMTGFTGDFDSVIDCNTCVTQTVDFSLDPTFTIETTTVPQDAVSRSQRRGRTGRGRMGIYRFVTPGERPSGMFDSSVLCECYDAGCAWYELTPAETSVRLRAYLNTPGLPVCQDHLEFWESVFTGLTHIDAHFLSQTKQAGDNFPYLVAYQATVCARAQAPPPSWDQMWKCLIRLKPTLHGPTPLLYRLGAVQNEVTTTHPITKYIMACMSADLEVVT
The series can be described thus: ESI mass spectrometry of ebselen-treated NS3h. Also noted: species or system hepatitis C virus genotype 1b (con1). Conditions: 100 μM ebselen, 1 h, RT. The method, boiled down:
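Con1 NS3h was incubated 1 h at RT with 100 μM test compound in 10 mM ammonium acetate pH 7.5, 1% DMSO. It was dialysed against 10 mM ammonium acetate (three changes) and diluted to 0.15 mg/mL in 50:50 acetonitrile/water, 0.2% formic acid. Nano-ESI Q-TOF, positive mode, 3 kV, 0.7 μL/min, 10 min acquisition, compared with untreated and DMSO-treated protein.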

The target in series [8] is T5, NS3h_1b(con1) C279S (Hepatitis C virus genotype 1b, UniProt Q9WMX2, C1305S).
T5 sequence (Q9WMX2 1190-1657 C1305S limits assumed): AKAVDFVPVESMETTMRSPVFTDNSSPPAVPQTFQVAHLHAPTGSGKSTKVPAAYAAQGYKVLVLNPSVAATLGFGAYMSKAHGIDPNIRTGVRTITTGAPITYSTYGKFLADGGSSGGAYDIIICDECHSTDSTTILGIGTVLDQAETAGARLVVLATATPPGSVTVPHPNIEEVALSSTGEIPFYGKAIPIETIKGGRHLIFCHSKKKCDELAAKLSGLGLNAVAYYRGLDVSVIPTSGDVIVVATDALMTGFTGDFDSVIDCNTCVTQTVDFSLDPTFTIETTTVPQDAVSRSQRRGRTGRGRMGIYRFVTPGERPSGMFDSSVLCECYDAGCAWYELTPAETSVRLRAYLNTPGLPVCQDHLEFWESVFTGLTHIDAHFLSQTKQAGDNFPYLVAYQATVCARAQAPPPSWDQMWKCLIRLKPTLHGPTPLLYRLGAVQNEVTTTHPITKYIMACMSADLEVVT
The series can be described thus: DNA binding, ATP hydrolysis and DNA unwinding assays with C279S NS3h. It is filed as biochemical, hepatitis C virus genotype 1b (con1). The conditions noted are these: DNA binding, ATP hydrolysis, DNA unwinding.

Series [9] has as its target T6, NS3h_1b(con1) C289S (Hepatitis C virus genotype 1b, UniProt Q9WMX2, C1315S).
T6 sequence (Q9WMX2 1190-1657 C1315S limits assumed): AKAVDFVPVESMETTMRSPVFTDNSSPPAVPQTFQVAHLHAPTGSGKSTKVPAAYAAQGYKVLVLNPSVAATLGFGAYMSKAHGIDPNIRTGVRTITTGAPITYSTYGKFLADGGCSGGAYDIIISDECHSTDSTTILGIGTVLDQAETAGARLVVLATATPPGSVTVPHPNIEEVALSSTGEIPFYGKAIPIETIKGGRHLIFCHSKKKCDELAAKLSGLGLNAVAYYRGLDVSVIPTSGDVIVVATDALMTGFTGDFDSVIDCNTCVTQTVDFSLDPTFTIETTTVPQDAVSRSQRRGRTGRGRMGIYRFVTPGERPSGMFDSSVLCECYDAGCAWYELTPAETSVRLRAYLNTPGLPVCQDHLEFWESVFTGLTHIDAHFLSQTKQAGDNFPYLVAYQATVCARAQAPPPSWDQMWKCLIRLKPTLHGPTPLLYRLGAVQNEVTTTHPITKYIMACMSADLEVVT
The series can be described thus: DNA binding, ATP hydrolysis and DNA unwinding assays with C289S NS3h. The conditions noted are these: DNA binding, ATP hydrolysis, DNA unwinding. It counts as biochemical, hepatitis C virus genotype 1b (con1).

Series [10] concerns HCV genotype 2a isolate (JFH1). The conditions noted are these: 20 μM of each compound; ref Gastaminza et al.[9]; cited from earlier work.
The target of series [11] is SSB (Escherichia coli, UniProt P0AGE0 1-178). The series can be described thus: fluorescence polarization. For orientation: Polarisation of emitted light reports the rotation of a fluorescent probe.
Series [12] deals with T7, NS3h_1b(con1) (Hepatitis C virus genotype 1b, con1 …, UniProt Q9WMX2 1190-1657). Put plainly: fluorescence polarization.
Series [13] concerns the target NS3h_2a(JFH1) (Hepatitis C virus genotype 2a, JFH1, UniProt Q99IB8 1194-1661). Put plainly: fluorescence polarization.
Series [14] concerns the target T7, NS3h_1b(con1). The series can be described thus: fluorescence polarization. The source holds these as a separate data set.
For series [15], the target named is T7, NS3h_1b(con1). Put plainly: fluorescence polarization. The source holds these as a separate data set.

For orientation: IC50 means the point on the concentration scale where inhibition reaches its midpoint. For orientation: inhibition means the share of the control response that was lost under treatment. Turning to `O=c1c2ccccc2[se]n1-c1ccccc1` [Ebselen, 2-phenyl-1,2-benzisoselenazol-3(2H)-one], the “reversibility of NS3h inhibition” value in series [1] (10 μM NS3h treated with 10 μM ebselen for 1 h, then diluted to <0.1 μM ebselen) is listed as “reversible”; in series [1] (NS3h incubated with 100 μM ebselen, then dialysis) it was “irreversible”. Also, the “NS3h (% I): percent inhibition of NS3h binding to Cy5-dT15” value in [1] is 99%; in series [1] (listed as ebselen) it was “more than 50%”. Further, the IC50 in series [1] (IC50 DNA (Cy5-dT15–NS3h complex), Figure 1C titration, n = 3) is approximately 1000 nM; in series [2] it was approximately 1000 nM; in series [4] it was approximately 1000 nM; in series [5], approximately 1000 nM. In series [3] (Cy5-dT15 or Cy5-rU15, Figure 1D titration), the “effect on SSB binding to DNA or RNA” value was “no effect; also recorded: did not inhibit”. Further, the inhibition at 100 µM in [3] (read-out: SSB (% I): percent inhibition of SSB binding to Cy5-dT15) is 3%. In addition, in series [6], the “effect on NS3 protease activity (peptide cleavage by full-length NS3)” value was “no effect”. Further, the “number of ebselens bound to NS3h (covalent adducts)” value in series [7] stood at 14. For the same molecule, the “sensitivity to ebselen inhibition compared with wild type” value in [8] and in series [9] was “neither protein was more or less sensitive” each time. Further, the “HCV (% I): percent inhibition of HCV replication in cells” value in [10] is 83%.
Take TTTTTTTTTTTTTTT (ssDNA) [Cy5-dT15]: the binding result in series [11] and in series [12] was “binds” each time.
As to TTTTTTTTTTTTTTTTTTTT (ssDNA) [Cy5-dT20], the results for the binding signal in series [13] and in [14] were ~2 Ka relative to NS3h_1b(con1) and 1 Ka relative to NS3h_1b(con1), respectively.
For UUUUUUUUUUUUUUU (ssRNA) [Cy5-rU15], the binding result in [11] and in series [15] was “binds” throughout.
